Consider 17 compounds from ChEMBL document CHEMBL1129345, “Synthesis and potent anti-HIV-1 activity of novel 6-benzyluracil analogues of 1-[(2-hydroxyethoxy)methyl]-6-(phenylthio)thymine” (1996).

Each structure is given as a SMILES string.

Holding throughout (format): functional
Assay [1] deals with MT4. In words: Cytotoxic dose required to reduce the proliferation of normal uninfected MT-4 cells. As to conditions: Homo sapiens, read-out: CD50 (the source's name). In a few lines: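 Proliferation of uninfected MT-4 cells measured by MTT assay over a range of compound concentrations. A 30% inhibition of growth versus control cultures was counted as significant. CD50 is the concentration giving 50% reduction in proliferation, reported as the mean of three independent determinations.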

Assay [2] concerns Human immunodeficiency virus 1. In words: Effective dose of compound required to inhibit 50% of HIV-1 antigen production in MT-4 cultures. The conditions noted are these: read-out: ED50 (the source's name). In a few lines:
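MT-4 cells were infected with HIV-1 HTLV-IIIB (0.005 MOI) for 2 h and washed. They were then added 1:10 to uninfected MT-4 cells preincubated with compound for 2 h in RPMI 1640 with 10% heat-inactivated FCS. Cultures were kept with compound for 6 days, and supernatant HIV-1 antigen was measured by ELISA. ED50 (50% antigen reduction) is the mean of three independent determinations.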

The subject of assay [3] is MT4. In words: Selectivity index is the ratio between CD50 and ED50. In a few lines: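 Selectivity index computed as CD50 (MTT proliferation assay in uninfected MT-4 cells) divided by ED50 (HIV-1 antigen ELISA in HTLV-IIIB-infected MT-4 cultures, 6 days). Both values are means of three independent determinations.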

In the case of `CCOCn1c(Cc2ccccc2)c(C(C)C)c(=O)[nH]c1=O` [EMIVIRINE], the CC50 with MT4 [1] was 141 µM. In addition, the EC50 in assay [2] is 0.005 µM. For the same compound, the SI in the assay on MT4 [3] amounted to 28000.

Regarding `CCc1c(Cc2ccccc2)n(CSC)c(=O)[nH]c1=O`, in the assay on MT4 [1], the CC50 stood at 32 µM. The EC50 in assay [2] is 0.002 µM. In the assay on MT4 [3], the SI was 16000.

Take `CCOC(C)n1c(Cc2ccccc2)c(CC)c(=O)[nH]c1=O` (stereo not drawn): the EC50 in assay [2] is > 100 µM.

For the compound `CCc1c(Cc2ccccc2)n(C(C)OC)c(=O)[nH]c1=O` (stereo not drawn), the EC50 in assay [2] was > 100 µM.

Take `CCOCn1c(Cc2ccccc2)c(CC)c(=O)[nH]c1=O`: the EC50 in assay [2] was 0.041 µM.

Consider `CCc1c(Cc2ccccc2)n([C@@H]2CC[C@@H](CO)O2)c(=O)[nH]c1=O`, for which the CC50 in the assay with MT4 [1] turned out to be 1 µM. The EC50 in assay [2] came out at 0.5 µM. In the assay on MT4 [3], the SI is recorded as 2.

As to `CSCn1c(Cc2ccccc2)c(C(C)C)c(=O)[nH]c1=O`, the CC50 with MT4 [1] is 37 µM. Also, in assay [2], the EC50 was 0.02 µM. In addition, the SI in the assay with MT4 [3] is reported as 1850.

Turning to `CCc1c(Cc2ccccc2)n(C(C)OCCO)c(=O)[nH]c1=O` (stereo not drawn), in assay [2], the EC50 is > 100 µM.

In the case of `CCc1c(Cc2cc(C)cc(C)c2)n(C(C)OC)c(=O)[nH]c1=O` (stereo not drawn), in the assay on MT4 [1], the CC50 was 100 µM. For the same compound, the EC50 in assay [2] stood at 2 µM. The SI in the assay on MT4 [3] was 50.

As for `CCSCn1c(Cc2cc(C)cc(C)c2)c(CC)c(=O)[nH]c1=O`, the CC50 in the assay on MT4 [1] was 68 µM. Besides, the EC50 in assay [2] came to 0.004 µM. Further, the SI with MT4 [3] is 17000.

Turning to `CCc1c(Cc2cc(C)cc(C)c2)n(CSC)c(=O)[nH]c1=O`, the CC50 in the assay with MT4 [1] turned out to be 52 µM. In addition, in assay [2], the EC50 turned out to be 0.05 µM. Besides, the SI in the assay with MT4 [3] stood at 1040.

For `CCSCn1c(Cc2ccccc2)c(C(C)C)c(=O)[nH]c1=O`, the CC50 in the assay with MT4 [1] worked out at 37 µM. In assay [2], the EC50 turned out to be 0.006 µM. The SI in the assay with MT4 [3] was found to be 6200.

For the compound `Cc1cn([C@H]2C[C@H](N=[N+]=[N-])[C@@H](CO)O2)c(=O)[nH]c1=O` [ZIDOVUDINE], the CC50 in the assay with MT4 [1] was found to be 52 µM. Also, the EC50 in assay [2] worked out at 0.04 µM. The SI in the assay with MT4 [3] is reported as 1300.

For `CCc1c(Cc2ccccc2)n([C@H]2CC[C@@H](CO)O2)c(=O)[nH]c1=O`, the CC50 with MT4 [1] came out at 52 µM. The EC50 in assay [2] was determined as 37 µM. In addition, in the assay with MT4 [3], the SI was determined as 1.4.

For the compound `CCOC(CC)n1c(Cc2cc(C)cc(C)c2)c(CC)c(=O)[nH]c1=O` (stereo not drawn), the CC50 in the assay on MT4 [1] was 130 µM. Moreover, the EC50 in assay [2] was found to be 15 µM. Besides, the SI in the assay with MT4 [3] was 8.7.

With `CCSCn1c(Cc2ccccc2)c(CC)c(=O)[nH]c1=O`, in the assay with MT4 [1], the CC50 was 37 µM. Further, the EC50 in assay [2] amounted to 0.04 µM. For the same compound, in the assay on MT4 [3], the SI stood at 925.

Take `CCOCn1c(Cc2cc(C)cc(C)c2)c(CC)c(=O)[nH]c1=O`: in the assay with MT4 [1], the CC50 is 100 µM. In addition, the EC50 in assay [2] was found to be 0.004 µM. Also, in the assay with MT4 [3], the SI was found to be 25000.
